From the RNAGym collection of RNA variant scans (doi:10.1126/science.aae0568)
Fewer inactive variants are shown than the library holds.

B1: tRNA (parent)
chain: GUUCCGUUGGCGUAAUGGUAACGCGUCUCCCUCCUAAGGAGAAGACUGCGGGUUCGAGUCCCGUACGGAACG

Variants of: B1
Assay: yeast fitness relative to wild type (ratio to wild type); higher = fitter; tRNA-Arg(CCU), competitive growth, 37 C, YPD
Outline: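 A pool of Saccharomyces cerevisiae strains, each with a tRNA-Arg(CCU) gene variant at the native genomic locus, was competed in YPD at 37°C for 24 hours across six parallel replicates. The variants had been chemically synthesised at a 3% per-site mutation rate over 69 sites, and gene amplicons before and after competition were read by 100-nucleotide paired-end sequencing. Darwinian fitness relative to wild type rested on changes in genotype frequencies. Genotypes required ≥ 100 starting reads, and estimates < 0.5 were set to 0.5.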

Point of comparison: GUUCCGUUGGCGUAAUGGUAACGCGUCUCCCUCCUAAGGAGAAGACUGCGGGUUGGAGGCCCGUACGGAACG, yeast fitness 0.566. Against it:
- GUUCCGUUGGCGUAAUGGUAACGCGUCUCCCUCCUAAGGAGAAGACUGCGGGUUGGAGUCCUGUACGGAACG — higher, 0.626
- GUUCCGUUGGCGUAAUGGUAACGCGUCUCCCUCCUAAGGAGAAGACUGCGGGUUGGAGUCCCGUAAGGAACG — lower, 0.546
- GUUCCGUUGGCGUAAUGGUAACGCGUCUCCCUCCUAAGGAGAAGACUGCGGGUUGGAGUCCCGUAUGGAACG — higher, 0.585
- GUUCCGUUGGCGUAAUGGUAACGCGUCUCCCUCCUAAGGAGAAGACUGCGGGUUACAGUCCCGUACCGAACG — higher, 0.574
- GUUCCGUUGGCGUAAUGGUAACGCGUCUCCCUCCUAAGGAGAAGACUGCGGGUUGGAGUACCGUAAGGAACG — lower, ≤ 0.5
- GUUCCGUUGGCGUAAUGGUAACGCGUCUCCCUCCUAAGGAGAAGACUGCGGGUUAGAGUCCUGUAUGGAACG — lower, 0.517
- GUUCCGUUGGCGUAAUGGUAACGCGUCUCCCUCCUAAGGAGAAGACUGCGGGUUGGAGUACAGUACGAUACG — lower, ≤ 0.5
- GUUCCGUUGGCGUAAUGGUAACGCGUCUCCCUCCUAAGGAGAAGACUGCGGGUUGGCGUCCCGUACGGAACG — higher, 0.713
- GUUCCGUUGGCGUAAUGGUAACGCGUCUCCCUCCUAAGGAGAAGACUGCGGGUUGGGGUCCCGUACGGAACG — higher, 0.638
- GUUCCGUUGGCGUAAUGGUAACGCGUCUCCCUCCUAAGGAGAAGACUGCGGGUUAGAGUCCUGUACGGAACG — higher, 0.685
- GUUCCGUUGGCGUAAUGGUAACGCGUCUCCCUCCUAAGGAGAAGACUGCGGGUUGGAGUCCCCUACCGAACG — lower, 0.532
- GUUCCGUUGGCGUAAUGGUAACGCGUCUCCCUCCUAAGGAGAAGACUGCGGGUUGGUGUCCCGUCCGGAACG — lower, ≤ 0.5
- GUUCCGUUGGCGUAAUGGUAACGCGUCUCCCUCCUAAGGAGAAGACUGCGGGUUGGAGUCCCGUACGGAGCG — higher, 0.673
- GUUCCGUUGGCGUAAUGGUAACGCGUCUCCCUCCUAAGGAGAAGACUGCGGGUUAGAGUCCCGUACGAAACG — higher, 0.674
- GUUCCGUUGGCGUAAUGGUAACGCGUCUCCCUCCUAAGGAGAAGACUGCGGGUUGGAGACCCAUACGGAACG — higher, 0.673
- GUUCCGUUGGCGUAAUGGUAACGCGUCUCCCUCCUAAGGAGAAGACUGCGGGUUAGAGUCCCGUACCGAACG — higher, 0.686
- GUUCCGUUGGCGUAAUGGUAACGCGUCUCCCUCCUAAGGAGAAGACUGCGGGUUAGACUCCCGUAGGGAACG — higher, 0.623
- GUUCCGUUGGCGUAAUGGUAACGCGUCUCCCUCCUAAGGAGAAGACUGCGGGUUAGAGUCCGGUACGGCACG — lower, ≤ 0.5
- GUUCCGUUGGCGUAAUGGUAACGCGUCUCCCUCCUAAGGAGAAGACUGCGGGUUGGAGUCCCGUACGGAACG — higher, 0.695
- GUUCCGUUGGCGUAAUGGUAACGCGUCUCCCUCCUAAGGAGAAGACUGCGGGUUAGAGUUCCGUACGGAACG — lower, 0.525
- GUUCCGUUGGCGUAAUGGUAACGCGUCUCCCUCCUAAGGAGAAGACUGCGGGUUGGAGUUCCGUACGCAACG — lower, ≤ 0.5
- GUUCCGUUGGCGUAAUGGUAACGCGUCUCCCUCCUAAGGAGAAGACUGCGGGUUGGAGUGCCGUAUGGAACG — lower, ≤ 0.5
- GUUCCGUUGGCGUAAUGGUAACGCGUCUCCCUCCUAAGGAGAAGACUGCGGGUUGGAGUCCCGUAUGGCACG — lower, ≤ 0.5
- GUUCCGUUGGCGUAAUGGUAACGCGUCUCCCUCCUAAGGAGAAGACUGCGGGUUACAGUCCCGUACGGAACG — lower, 0.522
- GUUCCGUUGGCGUAAUGGUAACGCGUCUCCCUCCUAAGGAGAAGACUGCGGGUUGGAGUCGCGUACGGAACG — lower, ≤ 0.5
- GUUCCGUUGGCGUAAUGGUAACGCGUCUCCCUCCUAAGGAGAAGACUGCGGGUUGGAGUCCCGUCCGGAACG — lower, 0.529
- GUUCCGUUGGCGUAAUGGUAACGCGUCUCCCUCCUAAGGAGAAGACUGCGGGUUGGAGUCCCGUGCGGAACG — lower, 0.528
- GUUCCGUUGGCGUAAUGGUAACGCGUCUCCCUCCUAAGGAGAAGACUGCGGGUUGGAGUCCCGUUCGGAACG — higher, 0.692
- GUUCCGUUGGCGUAAUGGUAACGCGUCUCCCUCCUAAGGAGAAGACUGCGGGUUGGAGUCCCGCACGGAACG — higher, 0.679
- GUUCCGUUGGCGUAAUGGUAACGCGUCUCCCUCCUAAGGAGAAGACUGCGGGUUAGAGACCCGUACGGAACG — lower, 0.513
- GUUCCGUUGGCGUAAUGGUAACGCGUCUCCCUCCUAAGGAGAAGACUGCGGGUUAGAGUCCCGUACGUUACG — lower, ≤ 0.5
- GUUCCGUUGGCGUAAUGGUAACGCGUCUCCCUCCUAAGGAGAAGACUGCGGGUUGGAGUCCCGUACGAAACG — higher, 0.604
- GUUCCGUUGGCGUAAUGGUAACGCGUCUCCCUCCUAAGGAGAAGACUGCGGGUUGGAGUUCCGUACGGAACG — lower, ≤ 0.5
- GUUCCGUUGGCGUAAUGGUAACGCGUCUCCCUCCUAAGGAGAAGACUGCGGGUUGGUGUCCUGUAUGGAACG — lower, ≤ 0.5
- GUUCCGUUGGCGUAAUGGUAACGCGUCUCCCUCCUAAGGAGAAGACUGCGGGUUAGAGUCGCGUACGGAACG — lower, ≤ 0.5
- GUUCCGUUGGCGUAAUGGUAACGCGUCUCCCUCCUAAGGAGAAGACUGCGGGUUAGAGUCCCGUAAGGAACG — lower, 0.541
- GUUCCGUUGGCGUAAUGGUAACGCGUCUCCCUCCUAAGGAGAAGACUGCGGGUUGAAGUCUCGUACGGAACG — lower, ≤ 0.5
